This is a sample that favours compounds with a hit; in the whole collection about 3.5% have one here.
ERAP1 HTS inh = inhibitors of human ERAP1 aminopeptidase; recombinant ERAP1, Leu-AMC fluorescence, 60 min; inhibition, % at 10.7 µM; hit rate 0.15% among 340,000; AID 652197;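 active means mean replicate inhibition of at least 30%, or all replicates individually reaching that 30% level; inactive means mean below 30% and not every replicate reaching it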
Target sequence (Q9NZ08 whole entry, looked up): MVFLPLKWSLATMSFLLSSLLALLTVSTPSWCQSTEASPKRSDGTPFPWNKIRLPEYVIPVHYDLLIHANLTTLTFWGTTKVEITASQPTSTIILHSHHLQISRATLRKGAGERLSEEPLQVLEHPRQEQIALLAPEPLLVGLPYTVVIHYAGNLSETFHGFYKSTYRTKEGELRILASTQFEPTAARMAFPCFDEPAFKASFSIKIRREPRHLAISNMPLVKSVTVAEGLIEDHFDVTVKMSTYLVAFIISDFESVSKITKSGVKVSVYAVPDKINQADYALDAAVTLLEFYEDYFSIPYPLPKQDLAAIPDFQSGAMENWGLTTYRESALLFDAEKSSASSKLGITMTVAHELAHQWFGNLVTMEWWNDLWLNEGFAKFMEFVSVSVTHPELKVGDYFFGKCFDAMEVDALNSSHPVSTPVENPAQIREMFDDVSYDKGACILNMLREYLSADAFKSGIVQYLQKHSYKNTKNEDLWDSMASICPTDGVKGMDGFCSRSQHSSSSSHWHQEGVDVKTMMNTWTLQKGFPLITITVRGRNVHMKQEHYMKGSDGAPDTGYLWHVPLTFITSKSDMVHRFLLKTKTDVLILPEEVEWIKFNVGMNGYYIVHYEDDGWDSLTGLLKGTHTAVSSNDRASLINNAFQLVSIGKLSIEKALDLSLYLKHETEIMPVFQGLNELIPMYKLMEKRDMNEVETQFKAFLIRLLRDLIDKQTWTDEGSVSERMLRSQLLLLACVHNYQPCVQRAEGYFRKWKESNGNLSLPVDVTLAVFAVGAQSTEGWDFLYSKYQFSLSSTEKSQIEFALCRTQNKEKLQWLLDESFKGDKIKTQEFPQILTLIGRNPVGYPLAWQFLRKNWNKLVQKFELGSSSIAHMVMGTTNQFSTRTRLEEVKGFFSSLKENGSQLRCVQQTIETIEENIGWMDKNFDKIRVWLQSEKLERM
MITF TRPM1 HTS = increases MITF-driven TRPM1 promoter luciferase signal; hit rate 0.75% among 300,000; activation, % at 12.5 µM; AID 588334; SK-MEL-5 TRPM1-promoter luciferase, 24 h; % of positive control, neutral wells = 0;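 active means mean activation of at least 80% with every replicate also reaching 80%; inconclusive means mean reaches 80% but some replicate falls short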
HIV Env fusion = inhibitors of HIV Env-mediated cell fusion | HeLa-JRFL Env/CEM21 cell fusion, luciferase | inhibition, % at 12.3 µM | hit rate 1.1% among 360,000;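 active means mean replicate inhibition score of at least 50 and every replicate individually at or above 50; inconclusive means only one of the two criteria met; inactive means mean below 50 and not all replicates reaching 50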
esBAF inh = inhibitors of esBAF chromatin remodeling in mouse ES cells; Bmi1-luciferase knock-in reporter, 24 h; 100% = twice the neutral-well signal; hit rate 2% among 350,000; reporter increase, % at 12.5 µM; in the data active means activation above about 40%; inconclusive means no clear call, values can overlap the other calls;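 further: a rise in the Bmi1 reporter signal indicates esBAF inhibition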
Wnt act = Wnt/beta-catenin pathway activation | hit rate 1.2% among 300,000 | Wnt/beta-catenin reporter cell assay, activator, plate reader | activation, % at 9.35 µM | AID 743398; in the data active means activation above about 30%, passing the limit was not always enough; inconclusive means no clear call, values can overlap the other calls
Cneo AK release = causes C. neoformans cell lysis. lysis activity, % at 15 µM. adenylate kinase release luminescence, 4 h; normalised: neutral wells 0, clomiphene wells 100. AID 651654. hit rate 0.2% among 360,000;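 active means mean lysis activity across replicates of at least 80%, whatever share of replicates individually reach that level; inactive means mean lysis activity below 80%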
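Material: C. neoformans cells; Schedule: 4 h static compound exposure, 37 °C, read 1 h post-reagent; Measured by: adenylate kinase release luminescence; Read-out: signal increase indicating cell lysis; Controls: Clomiphene as positive lysis control.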
Hits are given with their value; n = inactive; u = inconclusive; x = no result given; [ ] = dose if it differs, or a comment.

SMILES	ERAP1 HTS inh	MITF TRPM1 HTS	HIV Env fusion	esBAF inh	Wnt act	Cneo AK release
Cc1ccc(S(=O)(=O)N(C)C[C@@H]2Oc3ccc(NC(=O)NC4CCCCC4)cc3CC(=O)N([C@@H](C)CO)C[C@@H]2C)cc1	n	x	x	n	x	n
COc1cccc(N2C(=O)/C(=C\c3cccs3)NC2=S)c1	x	n	n	43.5	n	x
COc1ccc(S(=O)(=O)Nc2ccc3c(c2)CC(=O)N([C@H](C)CO)C[C@H](C)[C@H](CN(C)S(=O)(=O)c2ccc(Cl)cc2)O3)cc1	n	x	72.8[16.7 µM]	n	x	n
C[C@H]1CN([C@@H](C)CO)C(=O)c2cc(NC(=O)C3CCCCC3)ccc2O[C@@H]1CN(C)Cc1ccncc1	n	x	55[16.7 µM]	n	x	n
Nc1c(-c2ccc(Cl)cc2)cnc2c(-c3ccc(F)cc3)cnn12	n	111	n	u	46	n
COc1cccc(NC(=O)N2CCc3nc(Nc4ccc(C(C)C)cc4)ncc3C2)c1	n	x	n	70.3	n	n
C[C@@H]1CN([C@@H](C)CO)C(=O)c2cc(NS(=O)(=O)c3cn(C)cn3)ccc2O[C@@H](C)CCCCO[C@@H]1CN(C)Cc1ccc(C(F)(F)F)cc1	n	x	n	n	x	96.2
Cc1cc(C)n(CC(=O)NC2CCCc3c2cnn3-c2ccc(C)c(C)c2)n1 (centres undefined)	n	n	n	59.1	n	n
O=C(CSc1ccc(Cl)cc1)N1CCN(c2ncc(C(F)(F)F)cc2Cl)CC1	x	n	n	n	n	n
CC(=O)N1CCC(C(=O)Nc2ccc3c(c2)CCC3)CC1	n	n	n	x	n	n
Cc1ccn2cc(-c3ccc(NC(=O)c4ccco4)cc3)nc2c1	x	n	n	n	46	n
C=CCNC(=O)c1ccc(-c2ccc([N+](=O)[O-])cc2)o1	n	n	n	n	n	n
CN1CCSc2ccc(C(=O)Nc3ccc(Cl)cc3)cc21	n	u	n	x	37	x
Cc1cccnc1NC(=O)Nc1cccc(Cl)c1	n	91	n	u	n	n
COCC(C)NCc1cccc2ccccc12 (centres undefined)	n	n	n	x	n	x
Cc1ccc(/C=C2/CCc3c([nH]c4ccccc34)C2=O)cc1	x	100	n	n	54	n
COc1cc(NC2c3ccccc3C(=O)N2Cc2ccccc2)cc(OC)c1OC (centres undefined)	n	n	73	x	n	n
O=C(C[C@H]1CC[C@@H]2[C@H](COC[C@@H](O)CN2C(=O)Nc2ccc3c(c2)OCO3)O1)N1CCN(c2ccccc2)CC1	n	x	x	n	x	n
CCCC(O)C#Cc1cnc2c(c1)C(=O)N([C@H](C)CO)C[C@H](C)[C@H](CN(C)C(=O)Nc1ccc3c(c1)OCO3)O2 (some centres undefined)	n	x	x	n	x	n
Cc1cccc(NC(=O)C(=O)NCC2CCCN2S(=O)(=O)c2cccs2)c1 (centres undefined)	n	x	n	42	n	n
Cc1ccc(OCC(=O)Nc2ccccc2[N+](=O)[O-])c(Br)c1	n	n	n	x	64	x
O=C(O)CCC(=O)OCc1c(-c2ccccc2)ncc2ccccc12	n	n	n	n	n	n
Brc1ccsc1/C=N/Nc1ccccc1	n	x	n	x	41	x
COc1ccc(CN(C)C[C@@H]2OCCCC[C@H](C)Oc3ccc(N(C)C)cc3C(=O)N([C@H](C)CO)C[C@@H]2C)cc1	n	x	n	n	x	94.1
O=C(OCC(=O)N1CCCCC1)c1c[nH]c2ccccc12	n	94	n	n	n	n
SMILES	ERAP1 HTS inh	MITF TRPM1 HTS	HIV Env fusion	esBAF inh	Wnt act	Cneo AK release
CCOc1ccc(NC(=O)CCc2c(C)nn(-c3ccc(N4CCCCC4)nn3)c2C)cc1	n	n	n	52	n	n
COCCNC(=S)NC(=O)c1ccc(C(C)(C)C)cc1	n	87	n	n	n	x
CN1C(=O)c2cc(NC(=O)NC3CCCC3)ccc2OC[C@@H]2O[C@@H](CC(=O)NCC3CC3)CC[C@@H]21	n	x	n	n	x	n
COc1ccc(C(=O)OCC(=O)c2ccc3c(c2)NC(=O)CO3)cc1OC	n	n	x	n	n	n
COCC1CCN(C(=O)c2cc(COc3ccc(OC)c4ccccc34)on2)C1 (centres undefined)	n	n	n	u	n	n
C(=C\c1nnc(-c2cccs2)o1)/c1ccccc1	n	123	x	n	n	n
CCc1ccccc1NC(=O)CCCN1C(=O)c2cccnc2C1=O	n	n	n	n	n	n
C/C(=N\OCc1ccc(C#N)cc1)c1ccccc1	n	88	n	x	n	x
CC(O)(CS(=O)(=O)Cc1cccc(C(F)(F)F)c1)C(=O)Nc1cccc(C(F)(F)F)c1 (centres undefined)	x	n	58.8	n	x	n
Cc1noc(C)c1S(=O)(=O)Nc1ccc2c(c1)C(=O)N([C@@H](C)CO)C[C@H](C)[C@H](CN(C)C(=O)NC1CCCCC1)OCCCC[C@@H](C)O2	n	x	n	n	x	n
C[C@@H]1CCCCO[C@@H](CN(C)C(=O)c2ccncc2)[C@H](C)CN([C@@H](C)CO)C(=O)c2cc(NC(=O)c3ccncc3)ccc2O1	n	x	n	n	x	n
O=C(c1ccccc1)N1CCN(C(=O)c2ccccc2Br)CC1	x	x	n	n	n	n
C[C@@H]1CN([C@@H](C)CO)C(=O)c2cc(NS(=O)(=O)c3cccs3)ccc2O[C@@H](C)CCCCO[C@@H]1CN(C)Cc1ccncc1	n	x	n	n	x	n
O=C(NCCC1=CCCCC1)c1ccc(Cl)c(S(=O)(=O)N2CCOCC2)c1	x	n	n	n	n	n
C/C=C/c1ccc([C@H]2[C@H](CO)N3CCCCN(C(=O)Nc4ccc(OC)cc4)C[C@@H]23)cc1	n	x	x	x	x	n
CC(C)OC(=O)c1ccc(NC(=O)c2ccco2)cc1	x	109.7	x	60.6	n	n
CC(C)NC(=O)N(C)C[C@@H]1OCCCC[C@H](C)Oc2ccc(NS(=O)(=O)c3ccc(F)cc3)cc2C(=O)N([C@@H](C)CO)C[C@@H]1C	n	x	n	n	x	n
N#C[C@@H]1[C@@H](c2ccc(-c3cncnc3)cc2)[C@H](CO)N1C(=O)C1CCC1	n	x	n	n	x	n
O=C(COC(=O)c1cccc(NC(=O)c2ccco2)c1)c1ccc(Br)cc1	x	x	n	n	43	n
O=C(Nc1ccc(Br)cc1)c1ccco1	n	91	x	71	n	n
C[C@H]1CN([C@@H](C)CO)C(=O)c2cc(NC(=O)Cn3cnnn3)ccc2O[C@H]1CN(C)C(=O)Nc1ccc(C(F)(F)F)cc1	n	x	x	n	x	n
COc1cccc(NC(=O)N(C)C[C@H]2Oc3cc(-c4ccccc4F)ccc3S(=O)(=O)N([C@H](C)CO)C[C@@H]2C)c1	n	x	n	n	x	n
CC1CCN(C(=O)COC(=O)c2c[nH]c3ccccc23)CC1	n	n	n	57	n	n
COc1ccc(S(=O)(=O)Nc2ccc3c(c2)C(=O)N([C@H](C)CO)C[C@@H](C)[C@@H](CN(C)Cc2ccc(C(F)(F)F)cc2)OCCCC[C@@H](C)O3)cc1	n	x	55.3[16.7 µM]	n	x	n
COCC(=O)Nc1ccc2c(c1)C(=O)N(C)C[C@@H](OC)[C@H](C)CN(C(=O)c1ccccc1)[C@@H](C)CO2	x	x	n	n	x	n
Cc1ccc(NC(=O)CN(C)C(=O)CCOc2cccc(C)c2)cc1	x	n	n	x	31	x
COC(=O)c1cnc(SCC(=O)c2ccccc2)n1C	n	n	n	n	32	n
Cc1nc(-c2ccc(NC(=O)c3ccco3)cc2)cs1	n	n	n	n	n	n
N#C/C(=C\c1ccc(N2CCOCC2)o1)c1nc2ccccc2[nH]1	x	x	x	n	n	n

High-throughput results deposited in PubChem by Broad Institute.
